Assay results from ChEMBL document CHEMBL1141084, “Analogues of thiolactomycin as potential antimalarial agents” (J Med Chem, 2005).

Key:
[1] = tested on: Trypanosoma brucei rhodesiense; test: Inhibitory concentration against Trypanosoma brucei rhodesiense STIB 900 upon incubation at 37 degrees C in 5% CO2 for 72 hours; format: functional, organism-based
Plasmodium falciparum = test: In vitro inhibitory concentration against chloroquine-resistant, pyrimethamine-resistant Plasmodium falciparum K1; format: functional, organism-based
[2] = molecular target: T1, Beta-ketoacyl-ACP-synthase III (Plasmodium falciparum) (UniProt O77078); test: Percent inhibition of Plasmodium falciparum beta-Ketoacyl-acyl carrier protein synthase III activity (MBP-pfKASIII) expressed in E. coli cells using [1-14C]acetyl-CoA as radioligand upon incubation at 37 degrees C for 15 minutes with compound dissolved in 2% DMSO at 100 uM
T1 sequence (whole entry): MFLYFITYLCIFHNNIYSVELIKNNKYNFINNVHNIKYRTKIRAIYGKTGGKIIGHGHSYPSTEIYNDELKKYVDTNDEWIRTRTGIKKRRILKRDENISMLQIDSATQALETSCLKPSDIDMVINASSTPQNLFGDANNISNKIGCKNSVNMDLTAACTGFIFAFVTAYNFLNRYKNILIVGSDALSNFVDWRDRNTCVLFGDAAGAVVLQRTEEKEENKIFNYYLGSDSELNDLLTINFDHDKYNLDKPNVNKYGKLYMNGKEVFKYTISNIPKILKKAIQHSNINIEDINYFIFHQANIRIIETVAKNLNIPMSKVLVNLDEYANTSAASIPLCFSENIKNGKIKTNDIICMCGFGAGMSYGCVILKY

Trypanosoma cruzi = test: Inhibitory concentration against Trypanosoma cruzi [Tulahuen strain C2C4] in rat skeletal myoblasts upon incubation at 37 degrees C for 4 days in 5% CO2; format: functional, organism-based
Leishmania donovani = test: Inhibitory concentration against amastigotes of Leishmania donovani strain MHOM/ET/67/L82 upon incubation at 37 degrees C for 72 hours using alamar blue
[3] = molecular target: T1, Beta-ketoacyl-ACP-synthase III (Plasmodium falciparum); test: Percent inhibition of recombinant Plasmodium falciparum beta-Ketoacyl-acyl carrier protein synthase III activity (MBP-pfKASIII) expressed in E. coli cells using [1-14C]acetyl-CoA as radioligand upon incubation at 37 degrees C for 15 minutes with compound dissolved in 2% DMSO at 10 uM; NA = no activity
In short: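 MBP-fused pfKASIII from E. coli BL21(DE3) codon+RIL, amylose-purified, 500 ng per reaction. Buffer: 100 mM NaH2PO4 pH 6.6, with 25 µM E. coli ACP prereduced with 1 mM β-mercaptoethanol (37 °C, 30 min), 1 µg E. coli FabD, 65 µM malonyl-CoA and 45 µM [1-14C]acetyl-CoA. 2% DMSO final; 37 °C, 15 min. Read-out: filter disks, TCA-washed, scintillation-counted.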

Row | Structure (SMILES) | IC50 ([1]; Trypanosoma brucei, 72 h) | IC50 (Plasmodium falciparum; Plasmodium falciparum) | inhibition [2] | IC50 (Trypanosoma cruzi; Trypanosoma cruzi, 96 h) | IC50 (Leishmania donovani) | inhibition [3] | IC50 [1] | IC50 (Plasmodium falciparum) | IC50 (Trypanosoma cruzi)
1 | CCCCCCCCCCC1(C)SC(O)=C(CCCC)C1=O (stereo not given) | 8 µM | 71 µM | 60% | 77 µM | – | – | – | – | –
2 | CCCCCCCCCCC1(C)SC(=O)C(CCC)=C1OCCCCCCO[Si](C)(C)C(C)(C)C (stereo not given) | 149 µM | 3 µM | 10% | 14 µM | 7 µM | – | – | – | –
3 | CCCCCCCCCCC1(C)SC(=O)C(CCC)=C1OCc1ccccc1 (stereo not given) | > 223 µM | 4 µM | – | 13 µM | > 74 µM | No activity | – | – | –
4 | CCCCCCCCCCC1(C)SC(O)=C(CCC)C1=O (stereo not given) | 21 µM | 10 µM | 55% | 56 µM | – | – | – | – | –
5 | CCCCCCC1(C)OC(O)=C(C)C1=O (stereo not given) | 247 µM | 222 µM | – | > 424 µM | – | No activity | – | – | –
6 | CC(C)=CCC1(C)SC(O)=C(C)C1=O (stereo in doubt; 1a) | – | – | 30% | – | 56 µM | – | 182 µM | > 95 µM | > 142 µM
7 | CCCC1=C(O)C(C)(CCCCCCO[Si](C)(C)C(C)(C)C)SC1=O (stereo not given) | 2 µM | 37 µM | – | 150 µM | 1 µM | No activity | – | – | –
8 | C=CCC1(C)C(=O)SC(C)(CCCCCCCCCC)C1=O (stereo not given) | 157 µM | 26 µM | 5% | 55 µM | – | – | – | – | –
9 | CCCCCCC1(C)SC(O)=C(C)C1=O (stereo not given) | 112 µM | 139 µM | 10% | 127 µM | – | – | – | – | –
10 | CCCCCCCCCCCCCCCCC1(C)SC(O)=C(CC)C1=O (stereo not given) | 47 µM | 19 µM | 65% | 43 µM | – | – | – | – | –
11 | CCCCCCCCCCCCCCCCC1(C)SC(O)=C(CCC)C1=O (stereo not given) | 29 µM | 6 µM | 20% | 13 µM | 0.5 µM | – | – | – | –
12 | CCCCCCCCCCC1(C)OC(O)=C(CCCC)C1=O (stereo not given) | 13 µM | > 15 µM | 60% | 70 µM | – | – | – | – | –
13 | CC1=C(O)SC(C)C1=O (stereo not given) [THIOLACTONE] | > 624 µM | > 347 µM | – | > 624 µM | – | No activity | – | – | –
14 | CCCCCCCCCCC1(C)SC(O)=C(CC)C1=O (stereo not given) | 97 µM | 15 µM | 40% | 54 µM | – | – | – | – | –
15 | CCCCCCCCCCCCCCCCC1(CC)SC(O)=C(C)C1=O (stereo not given) | 130 µM | 35 µM | 40% | 49 µM | – | – | – | – | –
16 | CCCCCCC1(C)SC(O)=C(CC)C1=O (stereo not given) | 71 µM | 61 µM | 5% | 195 µM | – | – | – | – | –
17 | CCCCCCCCCCC1(C)OC(O)=C(CC)C1=O (stereo not given) | 62 µM | 94 µM | – | 146 µM | – | – | – | – | –
18 | C=CCOC1=C(CCC)C(=O)SC1(C)CCCCCCCCCC (stereo not given) | 14 µM | 1 µM | – | 80 µM | 66 µM | No activity | – | – | –
19 | CC1SC(O)=C(Cc2ccccc2)C1=O (stereo not given) | 408 µM | 195 µM | – | > 408 µM | – | No activity | – | – | –
20 | CCCC1(C/C=C(/C)CCC=C(C)C)C(=O)SC(C)C1=O (stereo not given) | 55 µM | 9 µM | 90% | 21 µM | 12 µM | – | – | – | –

Row | Structure (SMILES) | IC50 ([1]; Trypanosoma brucei, 72 h) | IC50 (Plasmodium falciparum; Plasmodium falciparum) | inhibition [2] | IC50 (Trypanosoma cruzi; Trypanosoma cruzi, 96 h) | IC50 (Leishmania donovani) | inhibition [3] | IC50 [1] | IC50 (Plasmodium falciparum) | IC50 (Trypanosoma cruzi)
21 | CCCCCCOCCOCCC1(C)SC(O)=C(CC)C1=O (stereo not given) | 119 µM | > 60 µM | – | 195 µM | – | No activity | – | – | –
22 | CCCCCCCCCCCCCCCCC1(C)SC(O)=C(Cc2ccccc2)C1=O (stereo not given) | 32 µM | 7 µM | 50% | 14 µM | 2 µM | – | – | – | –
23 | CCCCCCCCCCC1(C)SC(O)=C(Cc2ccccc2)C1=O (stereo not given) | 132 µM | 50 µM | 70% | 64 µM | – | – | – | – | –
24 | CCC1SC(O)=C(C)C1=O (stereo not given) | > 568 µM | > 316 µM | – | > 568 µM | – | No activity | – | – | –
25 | CCCC1=C(OC)C(C)SC1=O (stereo not given) | 9 µM | 45 µM | – | 359 µM | 100 µM | No activity | – | – | –
26 | CCCCCCCCCCC1(C)SC(=O)C(CCC)=C1OCCCCCCO (stereo not given) | 64 µM | 31 µM | 5% | 64 µM | 36 µM | – | – | – | –
27 | CCCCCCCCCCCCCCCCC1(C)SC(O)=C(C)C1=O (stereo not given) | 62 µM | 25 µM | 55% | 28 µM | – | – | – | – | –
28 | CCCC1=C(O)C(C)(CCCCCCO)SC1=O (stereo not given) | 64 µM | 157 µM | – | 64 µM | 88 µM | No activity | – | – | –
29 | CCCC1=C(O)SC(C)C1=O (stereo not given) | 288 µM | > 290 µM | – | > 522 µM | – | No activity | – | – | –
30 | CCC1=C(O)SC(C)C1=O (stereo not given) | 357 µM | 233 µM | – | 568 µM | – | No activity | – | – | –
31 | CCCCCCCCC1(C)SC(O)=C(CC)C1=O (stereo not given) | 157 µM | 54 µM | – | 165 µM | – | No activity | – | – | –
32 | C=CCC1(C)C(=O)SC(C)C1=O (stereo not given) | 79 µM | 62 µM | – | > 488 µM | – | No activity | – | – | –
33 | CCCCCCCCCCC1(C)SC(O)=C(C)C1=O (stereo not given) | 171 µM | 36 µM | 30% | 68 µM | – | – | – | – | –
34 | CCC1=C(O)OC(C)C1=O (stereo not given) | > 633 µM | > 351 µM | – | > 633 µM | – | – | – | – | –
35 | CCCCCCCCCCC1(CC)SC(O)=C(C)C1=O (stereo not given) | 153 µM | 65 µM | 15% | 72 µM | – | – | – | – | –
36 | C=CCOC1=C(C)C(=O)SC1(C)CCCCCCCCCC (stereo not given) | 167 µM | 6 µM | 5% | 30 µM | – | – | – | – | –
37 | CCCCCCCCC1(C)SC(O)=C(C)C1=O (stereo not given) | 194 µM | 153 µM | 10% | > 350 µM | – | – | – | – | –
38 | CC(C)=CCC/C(C)=C/CC1(C)SC(O)=C(C)C1=O (stereo not given) | 190 µM | 40 µM | 45% | 68 µM | – | – | – | – | –
39 | CCCCCCCCCCC1SC(O)=C(C)C1=O (stereo not given) | 6 µM | 72 µM | 30% | 164 µM | – | – | – | – | –
